A short description of series [1]: melting temperature; fluorescence melt of hairpins on a sequencing array, two-state fit, raised by 9.35 °C to match UV melts. The settings on record: sodium 0.088 M. In a few lines: (§1)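 Cy3 signals were normalised both to pre-quench Cy3 and to control constructs. They came from library hairpins carrying annealed Cy3 and quencher oligos on a sequenced MiSeq flow cell, imaged in 50 mM Na-HEPES pH 8.0, 25 mM NaCl, in 2.5 °C steps up to 60 °C. Bootstrapped two-state fits gave melting temperature and folding enthalpy, and four replicates were combined by inverse variance. Fitted temperatures were then raised by 9.35 °C to match UV melts.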

A short description of series [2]: folding enthalpy; higher = less favourable; fluorescence melt of hairpins on a sequencing array, two-state fit. The settings on record: sodium 0.088 M. In a few lines: as §1

GTATACGGAAACGCATAC ((((.((....)).)))): the Tm in series [1] was found to be 37.3 °C. The folding enthalpy in series [2] was -28.2 kcal/mol.
The like results for GATCATGCAGATGATC ((((((....)))))) were, in that order, 51.4 °C and -39.3 kcal/mol.
Take GGAACGTCGAAAGACTCC (((..(((....)))))): the Tm in series [1] was 32.1 °C. In series [2], the folding enthalpy is -11.7 kcal/mol.
For GGGTTAGGAAACTAACTC (.(((((....))))).), in series [1], the Tm is 42.3 °C. The folding enthalpy in series [2] was -25.8 kcal/mol.
With GCGACGCTCGC ((((...)))), in series [1], the Tm worked out at 50 °C. For the same sequence, in series [2], the folding enthalpy was -15.3 kcal/mol.
For GGTCTCGAAAGAGACACC ((((((....)))..))), in series [1], the Tm was determined as 48.4 °C. The folding enthalpy in series [2] was -9.21 kcal/mol.
On to GATCGGTATGCCGATC ((((((....)))))), for which, in series [1], the Tm is 62.1 °C. In series [2], the folding enthalpy is -41.9 kcal/mol.
Turning to GATCCTTCCAGGATC ((((((...)))))), in series [1], the Tm is 57.2 °C. In addition, the folding enthalpy in series [2] is -35.2 kcal/mol.
The like results for GATCTTTAAAAGATC ((((((...)))))) were, in that order, 39.9 °C and -23 kcal/mol.
Take GGCTTTCCGAAAGGAGCC (((..(((....)))))): in series [1], the Tm is 45.2 °C. The folding enthalpy in series [2] was -24.5 kcal/mol.
For GATTGACGAAAGTCATC (((.(((....)))))), the Tm in series [1] came to 38.9 °C. Also, the folding enthalpy in series [2] was -12.7 kcal/mol.
For the sequence GCGGCGCGAAAGCTCTGC ((.(.((....)).).)), in series [1], the Tm amounted to 47.4 °C. Besides, the folding enthalpy in series [2] is -22.9 kcal/mol.
With GGTTTTGGAAACGAAATC (.(((.(....).))).), the Tm in series [1] came to 25.2 °C. Besides, the folding enthalpy in series [2] was -12.1 kcal/mol.
The like results for GACGACGAAAGTCCTGTC ((((((....)))..))) were, in that order, 31.4 °C and -16.4 kcal/mol.
The like results for GATCTGCCAGCAGATC ((((((....)))))) were, in that order, 57.7 °C and -38.6 kcal/mol.
Regarding GATCCGCCGGCGGATC ((((((....)))))), the Tm in series [1] is 68.9 °C. In addition, in series [2], the folding enthalpy was -45.4 kcal/mol.
For GCCGCCGGAAACGGCGAC (.(((((....))))).), the Tm in series [1] amounted to 60.9 °C. Moreover, the folding enthalpy in series [2] was -10.6 kcal/mol.
With GCGGTAGGCCGC ((((....)))), in series [1], the Tm was 63.7 °C. The folding enthalpy in series [2] was -17.4 kcal/mol.
Turning to GCTGACGGAAACGTTAGC (((.(((....))).))), the Tm in series [1] worked out at 53.6 °C. For the same sequence, the folding enthalpy in series [2] was -43 kcal/mol.
As to GGTTTAGGAAACCAAACC (((((.(....).))))), the Tm in series [1] worked out at 37 °C. Further, in series [2], the folding enthalpy is -22.9 kcal/mol.
GGTAAGCGAAAGCTGACC (((.(((....))).))): in series [1], the Tm is 58.4 °C. The folding enthalpy in series [2] was -26.2 kcal/mol.
Regarding GCGAATAGTCGC ((((....)))), the Tm in series [1] is 44.7 °C. Further, the folding enthalpy in series [2] was -17.4 kcal/mol.
The corresponding values for GTGGGTGGAAACACCTAC ((.((((....)))).)) are 51 °C and -21.3 kcal/mol.
Take GATCGCGGGGGCGATC ((((((....)))))): the Tm in series [1] turned out to be 69.3 °C. In series [2], the folding enthalpy is -27.7 kcal/mol.
The corresponding values for GGACAGCGAAAGCTTCC (((.(((....)))))) are 43.5 °C and -20.9 kcal/mol.
Turning to GCGCGCGAAAGCGTCCGC ((((((....)))..))), the Tm in series [1] is 53 °C. In addition, the folding enthalpy in series [2] is -14.9 kcal/mol.
Consider CGCAATCGGAAACGAGCG (((..(((....)))))), for which the Tm in series [1] came out at 42.4 °C. Further, the folding enthalpy in series [2] was -25.4 kcal/mol.
Regarding GGCTGGCCGAAAGGCGCC (((..(((....)))))), the Tm in series [1] stood at 61 °C. Also, the folding enthalpy in series [2] is -16.4 kcal/mol.
Regarding GCTGCGCGAAAGCGGTGC ((..(((....)))..)), the Tm in series [1] came out at 55.1 °C. The folding enthalpy in series [2] was -19.6 kcal/mol.
For the sequence GGTACACGAAAGTGAACC (((.(((....))).))), the Tm in series [1] was 53.9 °C. Moreover, in series [2], the folding enthalpy is -36.8 kcal/mol.
With GATCATTTGTATGATC ((((((....)))))), in series [1], the Tm was 47.4 °C. In addition, in series [2], the folding enthalpy is -36 kcal/mol.
For GGTGTCGGAAACGACGTC (..((((....))))..), the Tm in series [1] worked out at 36.8 °C. Also, the folding enthalpy in series [2] was -12.3 kcal/mol.
The like results for GATCGTATGAACGATC ((((((....)))))) were, in that order, 53.6 °C and -31 kcal/mol.
On to GTGAGGCGAAAGCCCCAC (((.(((....))).))), for which the Tm in series [1] is 53.8 °C. Besides, the folding enthalpy in series [2] was -22.8 kcal/mol.
As for GATCCGTTACCGGATC ((((((....)))))), in series [1], the Tm is 59.5 °C. Besides, the folding enthalpy in series [2] was -34.6 kcal/mol.
GACAAACGAAAGTTGGTC (((.(((....))).))): the Tm in series [1] amounted to 49.6 °C. Moreover, the folding enthalpy in series [2] was -29.9 kcal/mol.
For GTTCCGGGAAACTGGAAC (((((.(....).))))), the Tm in series [1] worked out at 52.5 °C. Moreover, the folding enthalpy in series [2] was -39.6 kcal/mol.

For the origin of these results see the array DNA melting data of Ke et al. (doi:10.1101/2024.01.08.574731).
